Reference: ChEMBL document CHEMBL3351542, “Nonpeptide small molecule agonist and antagonist original leads for neuropeptide FF1 and FF2 receptors” (J Med Chem, 2014)
One block for each compound: values may come before it. Active and inactive are the calls of the source. The rule behind the calls is not given here. Square brackets hold non-standard residues; d marks the D form. Peptide text beside a SMILES is read from it. NMeF = CN[C@@H](Cc1ccccc1)C(=O)O

What was measured:
[1] = molecular target: T1, Neuropeptide FF receptor 1 (Homo sapiens, UniProt Q9GZQ6); experiment: Displacement of [3H]NPVF from human NPFF1 receptor expressed in CHO cells after 1 hr by liquid scintillation counting analysis; format: cell-based
[2] = molecular target: T2, Neuropeptide FF receptor 2 (Homo sapiens, UniProt Q9Y5X5); experiment: Displacement of [3H]EYF from human NPFF2 receptor expressed in CHO cells after 1 hr by liquid scintillation counting analysis; format: cell-based
Homo sapiens [3] = species: Homo sapiens; experiment: Selectivity ratio of Ki for human NPFF2 receptor to Ki for human NPFF1 receptor
Homo sapiens [4] = species: Homo sapiens; experiment: Selectivity ratio of Ki for human NPFF1 receptor to Ki for human NPFF2 receptor
[5] = molecular target: T1, Neuropeptide FF receptor 1; experiment: Displacement of [125I]YVP from human NPFF1 receptor expressed in CHO cells after 1 hr by liquid scintillation counting analysis; format: cell-based
Method in brief: (§1)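 Competition binding on CHO membranes stably expressing hNPFF1-R ([125I]YVP) or hNPFF2-R ([125I]EYF). Ki reported as mean ± SEM of two to four experiments in duplicate.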

[6] = molecular target: T2, Neuropeptide FF receptor 2; experiment: Agonist activity at human NPFF2 receptor expressed in CHO cells assessed as inhibition of forskolin-induced intracellular cAMP accumulation up to 1 uM by liquid scintillation counting analysis; format: functional, cell-based
Method in brief: (§2)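 Stably transfected CHO cells (200000) seeded overnight, labelled 1 h at 37 °C with [3H]adenine plus 0.1 μM adenine, rinsed in HEPES-Krebs-Ringer pH 7.4. Compound alone added with forskolin (20 μM in the added solution), IBMX and Ro-20 1724; 10 min at 37 °C, stopped with HCl. [3H]cAMP isolated on acid alumina columns, scintillation counted. Duplicates, two to four experiments.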

[7] = molecular target: T1, Neuropeptide FF receptor 1; experiment: Agonist activity at human NPFF1 receptor expressed in CHO cells assessed as inhibition of forskolin-induced intracellular cAMP accumulation up to 1 uM by liquid scintillation counting analysis; format: functional, cell-based; method in brief: as §2
[8] = molecular target: T2, Neuropeptide FF receptor 2; experiment: Antagonist activity at human NPFF2 receptor expressed in CHO cells assessed as inhibition of forskolin-induced intracellular cAMP accumulation at 10 to 30 uM after 10 mins by liquid scintillation counting analysis relative to control; format: functional, cell-based
Method in brief: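 At hNPFF2 CHO cells, compound alone tested at 10 and 30 μM in the forskolin-stimulated [3H]cAMP accumulation assay (10 min, 37 °C, IBMX and Ro-20 1724 present, alumina column isolation). Read-out is % inhibition of cAMP accumulation.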

[9] = molecular target: T1, Neuropeptide FF receptor 1; experiment: Antagonist activity at human NPFF1 receptor expressed in CHO cells assessed as reversal of NPVF-induced inhibition of intracellular cAMP accumulation after 10 mins by liquid scintillation counting analysis relative to control; format: functional, cell-based
[10] = molecular target: T2, Neuropeptide FF receptor 2; experiment: Antagonist activity at human NPFF2 receptor expressed in CHO cells assessed as reversal of 1DMe-induced inhibition of intracellular cAMP accumulation at 10 to 30 uM after 10 mins by liquid scintillation counting analysis relative to control; format: functional, cell-based
[11] = molecular target: T2, Neuropeptide FF receptor 2; experiment: Partial agonist activity at human NPFF2 receptor expressed in CHO cells assessed as inhibition of forskolin-induced intracellular cAMP accumulation at >1 uM by liquid scintillation counting analysis; format: functional, cell-based; method in brief: as §2
[12] = molecular target: T1, Neuropeptide FF receptor 1; experiment: Partial agonist activity at human NPFF1 receptor expressed in CHO cells assessed as inhibition of forskolin-induced intracellular cAMP accumulation at >1 uM by liquid scintillation counting analysis; format: functional, cell-based; method in brief: as §2
[13] = molecular target: T2, Neuropeptide FF receptor 2; experiment: Displacement of [125I]EYF from human NPFF2 receptor expressed in CHO cells after 1 hr by liquid scintillation counting analysis; format: cell-based; method in brief: as §1
Homo sapiens [14] = species: Homo sapiens; experiment: Selectivity for human NPFF2 receptor over human NPFF1 receptor
[15] = molecular target: T2, Neuropeptide FF receptor 2; experiment: Antagonist activity at human NPFF2 receptor expressed in CHO cells assessed as reversal of 1DMe-induced inhibition of intracellular cAMP accumulation after 10 mins by liquid scintillation counting analysis relative to control; format: functional, cell-based
[16] = molecular target: T2, Neuropeptide FF receptor 2; experiment: Agonist activity at human NPFF2 receptor expressed in CHO cells at 10 uM after 60 mins by [35S-GTPgammaS] binding assay relative to control; format: functional, cell-based
Method in brief: (§3)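 CHO cell membranes stably expressing hNPFF1-R (1.5 μg protein) or hNPFF2-R (0.7 μg). 60 min at 30 °C in 20 mM HEPES pH 7.4, 20 mM NaCl, 3 mM MgCl2, 0.1% BSA, saponin, GDP 0.1 μM (NPFF1) or 1 μM (NPFF2), 0.066 nM [35S]GTPγS; filtration, scintillation counting. Compound at 10 μM; % stimulation over basal, compared with 1DMe 10 μM. Two–four experiments in duplicate.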

[17] = molecular target: T1, Neuropeptide FF receptor 1; experiment: Agonist activity at human NPFF1 receptor expressed in CHO cells at 10 uM after 60 mins by [35S-GTPgammaS] binding assay relative to control; format: functional, cell-based; method in brief: as §3
[18] = molecular target: T1, Neuropeptide FF receptor 1; experiment: Agonist activity at human NPFF1 receptor expressed in CHO cells assessed as inhibition of forskolin-induced intracellular cAMP accumulation by liquid scintillation counting analysis; format: functional, cell-based; method in brief: as §2
[19] = molecular target: T2, Neuropeptide FF receptor 2; experiment: Agonist activity at human NPFF2 receptor expressed in CHO cells assessed as inhibition of forskolin-induced intracellular cAMP accumulation by liquid scintillation counting analysis; format: functional, cell-based

T2 sequence (Q9Y5X5 whole entry): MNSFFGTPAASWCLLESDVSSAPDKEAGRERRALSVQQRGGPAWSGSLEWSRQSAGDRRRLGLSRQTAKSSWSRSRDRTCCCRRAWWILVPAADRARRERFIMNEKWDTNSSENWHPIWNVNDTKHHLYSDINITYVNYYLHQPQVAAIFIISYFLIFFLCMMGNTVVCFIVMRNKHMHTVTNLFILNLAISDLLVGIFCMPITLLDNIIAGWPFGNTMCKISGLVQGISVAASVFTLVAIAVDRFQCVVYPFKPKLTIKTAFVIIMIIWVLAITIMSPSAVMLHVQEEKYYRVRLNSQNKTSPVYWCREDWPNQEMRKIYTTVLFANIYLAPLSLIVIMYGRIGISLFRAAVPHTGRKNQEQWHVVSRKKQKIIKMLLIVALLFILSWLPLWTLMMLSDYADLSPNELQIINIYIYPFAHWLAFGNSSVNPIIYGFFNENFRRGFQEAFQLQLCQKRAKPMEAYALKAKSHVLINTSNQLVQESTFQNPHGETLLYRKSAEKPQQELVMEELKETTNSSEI
T1 sequence (Q9GZQ6 whole entry): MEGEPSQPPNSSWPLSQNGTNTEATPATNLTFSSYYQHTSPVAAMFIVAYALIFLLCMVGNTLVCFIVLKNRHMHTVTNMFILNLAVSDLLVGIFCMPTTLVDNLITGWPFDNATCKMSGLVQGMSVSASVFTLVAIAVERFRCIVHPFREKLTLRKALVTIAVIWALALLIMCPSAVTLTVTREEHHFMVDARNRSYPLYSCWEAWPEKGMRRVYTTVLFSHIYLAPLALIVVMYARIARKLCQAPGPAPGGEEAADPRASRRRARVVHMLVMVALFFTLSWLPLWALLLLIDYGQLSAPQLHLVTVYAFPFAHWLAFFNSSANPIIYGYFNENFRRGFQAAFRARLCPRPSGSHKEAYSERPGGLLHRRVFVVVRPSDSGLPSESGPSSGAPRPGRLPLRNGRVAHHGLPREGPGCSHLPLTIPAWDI

Compound: COc1cccc(NC2(CNC(=O)CNC(=N)N)CCN(Cc3ccccc3)CC2)c1
Ki [1]: 201 nM
Ki [2]: 884 nM
Ratio Ki (Homo sapiens [3]): 4.4

Compound: COC(=O)c1ccc(CN2CCC(CNC(=O)CNC(=N)N)(Nc3ccccc3)CC2)cc1
Ki [1]: 340 nM
Ki [2]: 1510 nM
Ratio Ki (Homo sapiens [3]): 4.5

Compound: N=C(N)NCC(=O)NCC1(Nc2ccccc2)CCN(Cc2cccc3ccccc23)CC1
Ki [1]: 538 nM
Ki [2]: 129 nM
Ratio Ki (Homo sapiens [4]): 4.2

Ki ([5]; cho): 4 nM
Compound: CC(C)C[C@H](NC(=O)[C@H](N)Cc1ccc(O)cc1)C(=O)N(C)[C@@H](Cc1ccccc1)C(=O)N[C@@H](CCC(N)=O)C(=O)N1CCC[C@H]1C(=O)N[C@@H](CCC(N)=O)C(=O)N[C@@H](CCCNC(=N)N)C(=O)N[C@@H](Cc1ccccc1)C(N)=O (H-[dY]L[NMeF]QPQRF-NH2)

Compound: N=C(N)NCC(=O)NCC1(Nc2ccccc2)CCN(Cc2ccccc2)CC1
Activity [6]: Active
Ki [1]: 319 nM
Activity [7]: Active
Ki [2]: 405 nM
Emax [8]: 20%
EC50 [9]: 22 µM
Emax [9]: 83%
inhibition [10]: Active
Activity [11]: inactive
Activity [12]: inactive

Ratio Ki (Homo sapiens [4]): 1.6
Ki [13]: 304 nM
Ki [5]: 479 nM
Compound: N=C(N)NCCC[C@H](N)C(=O)NCC1(Nc2ccccc2)CCN(Cc2ccc3ccccc3c2)CC1

Compound: CN1CCC(CNC(=N)N)(Nc2ccccc2)CC1
Ki [13]: > 5000 nM
Ki [5]: > 5000 nM

Compound: N=C(N)NCCNC(=O)C1(Nc2ccccc2)CCN(Cc2ccccc2)CC1
Ki [1]: 81 nM
Ki [2]: 1430 nM
Activity [9]: Dose-dependent effect
EC50 [9]: 3.52 µM
Emax [9]: 68%

Ki [1]: 296 nM
Ki [2]: 910 nM
Ratio Ki (Homo sapiens [3]): 3
Compound: N=C(N)NCC(=O)NCC1(Cc2ccc(-c3ccccc3)cc2)CCN(Cc2ccccc2)CC1

Ki [13]: 6620 nM
Ki [5]: 1880 nM
Compound: N=C(N)NCC1(Nc2ccccc2)CCN(Cc2ccccc2)CC1

Selectivity ratio (Homo sapiens [14]): 10.7
Compound: CC(C)C[C@H](NC(=O)[C@H](Cc1ccccc1)NC(=O)[C@H](C)NC(=O)[C@H](CCC(N)=O)NC(=O)[C@@H](N)CO)C(=O)N[C@@H](Cc1ccccc1)C(=O)N[C@@H](CCC(N)=O)C(=O)N1CCC[C@H]1C(=O)N[C@@H](CCC(N)=O)C(=O)N[C@@H](CCCNC(=N)N)C(=O)N[C@@H](Cc1ccccc1)C(N)=O

Compound: N=C(N)NCCC[C@H](N)C(=O)NCC1CCN(Cc2ccccc2)CC1
Ki [13]: 7580 nM
Ki [5]: > 5000 nM

Compound: N=C(N)NCC(=O)NCC1(Nc2ccccc2)CCNCC1
Ki [1]: 15100 nM
Ki [2]: 2760 nM

Selectivity ratio (Homo sapiens [14]): 1.2
Compound: H-SLNFEELKDWGPKNVIKMSTPAVNKMPHSFANLPLRF-NH2

Compound: N=C(N)NCC1(Nc2ccccc2)CCN(CCc2ccccc2)CC1
Ki [13]: 2770 nM
Ki [5]: 2960 nM

Compound: N=C(N)NCC(=O)NCC1(Cc2cccc3ccccc23)CCN(Cc2ccccc2)CC1
Ki [1]: 112 nM
Ki [2]: 30 nM
Activity [9]: Dose-dependent effect
EC50 [9]: 2.6 µM
Emax [9]: 56.2%
EC50 [15]: 645 nM
Emax [15]: 22%

Ki [1]: 151 nM
Ki [2]: 465 nM
Ratio Ki (Homo sapiens [3]): 3
Compound: N=C(N)NCC(=O)NCC1(CCc2ccccc2)CCN(Cc2ccccc2)CC1

Emax [16]: 184%
Ki [13]: 1050 nM
Emax [17]: 36%
Ki [5]: 487 nM
Compound: N=C(N)NCCC[C@H](N)C(=O)NCC1(Nc2ccccc2)CCN(Cc2ccccc2)CC1

Ki [13]: 1690 nM
Ki [5]: 2910 nM
Compound: N=C(N)NCCC[C@H](N)C(=O)NCC1(Nc2ccccc2)CCN(CCc2ccccc2)CC1

Ki [1]: 316 nM
Ki [2]: 205 nM
Ratio Ki (Homo sapiens [4]): 1.5
Compound: N=C(N)NCC(=O)NCC1(Cc2ccc3ccccc3c2)CCN(Cc2ccccc2)CC1

Ki [1]: 511 nM
Ki [2]: 3500 nM
Ratio Ki (Homo sapiens [3]): 6.9
Compound: N=C(N)NCC(=O)NCC1(c2ccccc2)CCN(Cc2ccccc2)CC1

Compound: N=C(N)NCC(=O)NCC1(Nc2ccccc2)CCN(CC2CCCCC2)CC1
Ki [1]: 1640 nM
Ki [2]: 298 nM
Ratio Ki (Homo sapiens [4]): 5.5

Compound: COc1cc(NC2(CNC(=O)CNC(=N)N)CCN(Cc3ccccc3)CC2)cc(OC)c1
Ki [1]: 114 nM
Ki [2]: 987 nM
EC50 [18]: > 10 µM

Compound: CN1CCC(CNC(=O)[C@@H](N)CCCNC(=N)N)(Nc2ccccc2)CC1
Ki [13]: > 5000 nM
Ki [5]: > 5000 nM

Selectivity ratio (Homo sapiens [14]): 10.1
Compound: H-AGEGLSSPFWSLAAPQRF-NH2

Compound: N=C(N)NCCC(=O)NCC1(Nc2ccccc2)CCN(Cc2ccccc2)CC1
Ki [1]: 441 nM
Ki [2]: 2910 nM
Ratio Ki (Homo sapiens [3]): 6

Ki [1]: 432 nM
Ki [2]: 82 nM
Ratio Ki (Homo sapiens [4]): 5.3
Compound: N=C(N)NCC(=O)NCC1(Cc2ccc(Cl)c(Cl)c2)CCN(Cc2ccccc2)CC1

Compound: N=C(N)NCC(=O)NCC1(Nc2ccccc2)CCN(Cc2ccc3ccccc3c2)CC1
Ki [1]: 141 nM
Ki [2]: 504 nM
Ratio Ki (Homo sapiens [3]): 3.6

Compound: N=C(N)NCC(=O)NCC1(Nc2ccccc2)CCN(CCc2ccccc2)CC1
Ki [1]: 1060 nM
Ki [2]: 330 nM
Ratio Ki (Homo sapiens [4]): 3.2

Compound: N=C(N)NCC(=O)NCC1(Nc2cccc3ccccc23)CCN(Cc2ccccc2)CC1
Ki [1]: 94 nM
Ki [2]: 309 nM
EC50 [18]: > 10 µM

Compound: N=C(N)NCC(=O)NCC1(Nc2ccccc2)CCN(Cc2ccc(Br)cc2)CC1
Ki [1]: 112 nM
Ki [2]: 454 nM
Ratio Ki (Homo sapiens [3]): 4

Ki [1]: 417 nM
Ki [2]: 84 nM
EC50 [19]: > 1000 nM
Compound: N=C(N)NCC(=O)NCC1(Cc2ccccc2)CCN(Cc2ccccc2)CC1

Compound: N=C(N)NCC(=O)NCC1(Nc2ccc(Cl)c(Cl)c2)CCN(Cc2ccccc2)CC1
Ki [1]: 191 nM
Ki [2]: 409 nM
Ratio Ki (Homo sapiens [3]): 2.1
